ChEMBL document CHEMBL5506013, “Mitochondria-Selective Dicationic Small-Molecule Ligand Targeting G-Quadruplex Structures for Human Colorectal Cancer Therapy” (J Med Chem, 2024)
The source made the active and inactive calls. The rule behind the calls is not given here.

Key:
Quadruplex DNA [1] = assay: Binding affinity to mito 0.5-15 G4 DNA (unknown origin) assessed as increase in fluorescence intensity by fluorescence spectrophotometric analysis; format: nucleic-acid assay
In short: (§1)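 Oligonucleotides were pre-annealed at 95 °C for 10 min, then cooled slowly. Ligand (5 uM) was mixed with 20 uM DNA in buffer. Emission was collected over 550–800 nm, and enhancement was taken at 650 nm as F/F0.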

HCT-116 [2] = assay: Induction of apoptosis in human HCT-116 cells at upto 4 uM measured after 72 hrs by annexin V-BUV396 and 7-AAD staining based flow cytometry analysis (reference value: 2.64%); format: functional; conditions: up to 4 µM
In short: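 HCT116 cells treated at 0-4 uM for 72 h, stained with Annexin V-BUV396 and 7-AAD, and the apoptotic fraction quantified by flow cytometry.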

HCT-116 [3] = assay: Downregulation of ND2 gene expression in human HCT-116 cells at 0 to 4 uM measured after 48 hrs by q-PCR analysis; format: functional, cell-based; conditions: dose 0-4 µM
HCT-116 [4] = assay: Downregulation of CYTB protein level in human HCT-116 cells at upto 4 uM incubated for 48 hrs by Western blot analysis; format: functional, cell-based
Quadruplex DNA [5] = assay: Binding affinity to mito 29 G4 DNA (unknown origin) assessed as dissociation constant measured upto 150 secs by isothermal titration calorimetry assay; format: nucleic-acid assay; conditions: time <= 150.0 sec
HCT-116 [6] = assay: Downregulation of COX2 protein level in human HCT-116 cells at upto 4 uM incubated for 48 hrs by Western blot analysis; format: functional, cell-based
[7] = Toxicity in BALB/c nude mouse assessed as change in white blood cell count at 5 mg/kg, iv administered every two days for 16 days; format: organism-based; conditions: in vivo, 384 h, time 16 day
In short: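 HCT116 xenograft-bearing male Balb/c nude mice (6/group) dosed iv at 5 mg/kg every two days or with PBS. Whole blood collected at sacrifice on day 16 for hematology parameters.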

HCT-116 [8] = assay: Downregulation of ND3 mRNA level in human HCT-116 cells at 0 to 4 uM measured after 48 hrs by qRT-PCR analysis; format: functional, cell-based; conditions: dose 0-4 µM
DNA [9] = assay: Binding affinity to SS19 DNA (non-G4 DNA) (unknown origin) assessed as dissociation constant measured upto 150 secs by isothermal titration calorimetry assay; format: nucleic-acid assay
HCT-116 [10] = assay: Downregulation of ND1 gene expression in human HCT-116 cells at 0 to 4 uM measured after 48 hrs by q-PCR analysis; format: functional, cell-based; conditions: dose 0-4 µM
HCT-116 [11] = assay: Downregulation of Ki67 expression level in human HCT-116 cells at upto 4 uM measured after 72 hrs by immunofluorescence analysis; format: functional, cell-based
In short: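 HCT116 cells treated with ligand at 0-4 uM for 72 h. Lamin B1 and Ki67 imaged by immunofluorescence (excitation 635 nm), or lamin B1 probed on Western blot with β-actin as loading control.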

HCT-116 [12] = assay: Induction of mitochondrial dysfunction in human HCT-116 cells assessed as decrease in oxygen consumption rate at upto 4 uM incubated for 3 hrs by Seahorse XFe24 analyzer; format: functional, cell-based
In short: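 Seahorse Mito-stress and glycolysis stress tests on HCT116 cells treated with ligand for 3 h. Oxygen consumption rate and extracellular acidification rate recorded.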

DNA [13] = assay: Binding affinity to HP19 DNA (non-G4 DNA) (unknown origin) assessed as dissociation constant measured upto 150 secs by isothermal titration calorimetry assay; format: nucleic-acid assay
[14] = Drug localization in human HCT-116 cells transfected with Cy5-mito 78 G4 DNA at 4 uM incubated for 1 hr by hoechst33342 staining based analysis; format: ADME, cell-based; conditions: hct-116, 1 h
In short: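 HCT116 cells transfected with Cy5-coupled mtDNA for 24 h, then given ligand 4 uM for 1 h and Hoechst33342 1 uM for 30 min. Single-plane confocal imaging of living cells, ligand excited at 488 nm, Cy5 at 635 nm. Colocalization expressed as r.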

[15] = Drug localization in nucleus of human HCT-116 cells at upto 4 uM incubated for 1 hrs by hoechst33342 staining based live cell imaging analysis; format: ADME, subcellular; conditions: hct-116, 1 h
Quadruplex DNA [16] = assay: Binding affinity to Mut 55 G4 DNA (unknown origin) assessed as increase in fluorescence intensity by fluorescence spectrophotometric analysis; format: nucleic-acid assay; in short: as §1
HCT-116 [17] = assay: Induction of DNA damage in human HCT-116 assessed as increase in gammaH2AX level at upto 4 uM incubated for 72 hrs by Western blot analysis; format: functional, cell-based
In short: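 HCT116 cells treated with ligand at 0-4 uM for 72 h. Lysates immunoblotted for Lamin B1, p53, p21, p16, gamma-H2A.x, caspase-3 and cleaved caspase-3, with beta-actin as loading control.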

[18] = Drug localization in human HCT-116 cells transfected with Cy5-SS19 non G4 DNA at 4 uM incubated for 1 hr by hoechst33342 staining based analysis; format: ADME, cell-based; conditions: hct-116, 1 h
In short: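 HCT116 cells transfected with Cy5-labelled DNA (excitation 635 nm) for 24 h. Ligand 4 uM added for 1 h, then Hoechst33342 1 uM for 30 min. Colocalization of ligand with Cy5 quantified by Pearson r from confocal images.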

HCT-116 [19] = assay: Downregulation of COX2 mRNA level in human HCT-116 cells at 0 to 4 uM measured after 48 hrs by qRT-PCR analysis; format: functional, cell-based; conditions: dose 0-4 µM
Quadruplex DNA [20] = assay: Binding affinity to Mito 81 G4 DNA (unknown origin) assessed as increase in CD signal at 5 uM at 265 nM by circular dichroism spectroscopic analysis; format: nucleic-acid assay
HCT-116 [21] = assay: Downregulation of COX1 protein level in human HCT-116 cells at upto 4 uM incubated for 48 hrs by Western blot analysis; format: functional, cell-based
Quadruplex DNA [22] = assay: Binding affinity to Mut 78 G4 DNA (unknown origin) assessed as increase in fluorescence intensity by fluorescence spectrophotometric analysis; format: nucleic-acid assay; in short: as §1
Quadruplex DNA [23] = assay: Binding affinity to mito 29 G4 DNA (unknown origin) assessed as increase in fluorescence intensity by fluorescence spectrophotometric analysis; format: nucleic-acid assay; in short: as §1
Quadruplex DNA [24] = assay: Binding affinity to mito 55 G4 DNA (unknown origin) assessed as dissociation constant measured upto 150 secs by isothermal titration calorimetry assay; format: nucleic-acid assay
DNA [25] = assay: Binding affinity to HP19 DNA (non-G4 DNA) (unknown origin) assessed as increase in fluorescence intensity by fluorescence spectrophotometric analysis; format: nucleic-acid assay; in short: as §1
HCT-116 [26] = assay: Induction of ROS production in human HCT-116 cells assessed as upregulation of ROS level measured after 48 hrs by mito-sox staining based analysis; format: functional, cell-based; conditions: dose <= 4.0 µM
HCT-116 [27] = assay: Upregulation of p53 level in human HCT-116 cells at upto 4 uM measured after 72 hrs by Western blot analysis; format: functional, cell-based
[28] = Drug localization in mitochondria of living human HCT-116 cells assessed as colocalization at 4 uM incubated for 1 hr by Mito-tracker deep red staining based analysis; format: ADME; conditions: hct-116, 1 h
Quadruplex DNA [29] = assay: Binding affinity to mito 0.5-15 G4 DNA (unknown origin) assessed as dissociation constant measured upto 150 secs by isothermal titration calorimetry assay; format: nucleic-acid assay

SMILES: C(=C\c1ccc2ccccc2[n+]1CCCCCCCC[n+]1c(/C=C/c2ccc(N3CCCCC3)cc2)ccc2ccccc21)/c1ccc(N2CCCCC2)cc1.[I-].[I-]
- Activity (Quadruplex DNA [1]): Active
- Activity (HCT-116 [2]): 27.4%
- Activity (HCT-116 [3]): Active
- Activity (HCT-116 [4]): Active
- Activity (Quadruplex DNA [5]): inactive
- Activity (HCT-116 [6]): Active
- Activity [7]: Non-Toxic
- Activity (HCT-116 [8]): Active
- Kd (DNA [9]): > 4700 nM
- Activity (HCT-116 [10]): Active
- Activity (HCT-116 [11]): Active
- Activity (HCT-116 [12]): Active
- Kd (DNA [13]): > 4700 nM
- Drug uptake [14]: Active
- Drug uptake [15]: Not Active
- Activity (Quadruplex DNA [16]): inactive
- Activity (HCT-116 [17]): Active
- Drug uptake [18]: Not Active
- Activity (HCT-116 [19]): Active
- Activity (Quadruplex DNA [20]): Active
- Activity (HCT-116 [21]): Active
- Activity (Quadruplex DNA [22]): inactive
- Activity (Quadruplex DNA [23]): Active
- Kd (Quadruplex DNA [24]): 60 nM
- Activity (DNA [25]): inactive
- Activity (HCT-116 [26]): Dose-Dependent Effect
- Activity (HCT-116 [27]): Active
- Drug uptake [28]: Active
- Kd (Quadruplex DNA [29]): 60 nM
